Active and inactive are the calls of the source. No cut-off for these calls is given here.
Key:
[1] = Displacement of [125I]DMFV from amyloid beta (1 to 42) aggregates
How it was run: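 Aβ(1-42) aggregated at 0.25 mg/mL in 10 mM sodium phosphate with 1 mM EDTA, pH 7.4, 37 °C for 42 h. Competition: 0.02 nM [125I]DMFV, test compound at 0.2 pM–400 µM, and aggregates in 10% EtOH, incubated 3 h at room temperature. Bound ligand collected on GF/B filters and gamma-counted. IC50 taken from displacement curves; Ki by Cheng-Prusoff using DMFV Kd 12.3 nM.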

Mus musculus = species: Mus musculus; assay: Binding affinity to amyloid beta (1 to 42) aggregates in Tg2576 mouse brain at 100 uM by fluorescent staining method; type: tissue-based
How it was run: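 Tg2576 transgenic mice (female, 20 months old) killed by decapitation under isoflurane; brains frozen in powdered dry ice and cut into 10 µm serial cryosections. Sections incubated with a 100 µM solution of fluorescent ligand in 50% ethanol, washed twice for 3 min in 50% ethanol, imaged by fluorescence microscopy (excitation 450–490 nm). Adjacent sections immunostained with anti-β-amyloid monoclonal antibody, DAB chromogen.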

Brain [2] = assay: Biodistribution in ddY mouse brain at 18.5 kBq, iv after 2 mins; type: ADME, organism-based; conditions: in vivo
How it was run: (§1)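 Normal ddY mice (5 weeks old, 22–25 g) received 18.5 kBq of 18F-labeled agent by tail-vein injection in 100 µL saline containing 5 µL ethanol. Killed under isoflurane anesthesia at each time point; organs removed and weighed, radioactivity gamma-counted. Expressed as %ID/g, mean ± SD of 4–5 mice per interval.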

Brain [3] = assay: Biodistribution in ddY mouse brain at 18.5 kBq, iv after 10 mins; type: ADME, organism-based; conditions: in vivo; how it was run: as §1
Blood [4] = assay: Biodistribution in ddY mouse blood at 18.5 kBq, iv after 60 mins; type: ADME, organism-based; conditions: in vivo, 1 h; how it was run: as §1
Blood [5] = assay: Biodistribution in ddY mouse blood at 18.5 kBq, iv after 30 mins; type: ADME, organism-based; conditions: in vivo, 0.5 h; how it was run: as §1
Blood [6] = assay: Biodistribution in ddY mouse blood at 18.5 kBq, iv after 2 mins; type: ADME, organism-based; conditions: in vivo; how it was run: as §1
Blood [7] = assay: Biodistribution in ddY mouse blood at 18.5 kBq, iv after 10 mins; type: ADME, organism-based; conditions: in vivo; how it was run: as §1
Brain [8] = assay: Biodistribution in ddY mouse brain at 18.5 kBq, iv after 30 mins; type: ADME, organism-based; conditions: in vivo, 0.5 h; how it was run: as §1
Brain [9] = assay: Biodistribution in ddY mouse brain at 18.5 kBq, iv after 60 mins; type: ADME, organism-based; conditions: in vivo, 1 h; how it was run: as §1
Bone [10] = assay: Biodistribution in ddY mouse bone at 18.5 kBq, iv after 2 mins; type: ADME, organism-based, Bone element; conditions: in vivo; how it was run: as §1
Bone [11] = assay: Biodistribution in ddY mouse bone at 18.5 kBq, iv after 10 mins; type: ADME, organism-based, Bone element; conditions: in vivo; how it was run: as §1
Bone [12] = assay: Biodistribution in ddY mouse bone at 18.5 kBq, iv after 30 mins; type: ADME, organism-based, Bone element; conditions: in vivo, 0.5 h; how it was run: as §1
Bone [13] = assay: Biodistribution in ddY mouse bone at 18.5 kBq, iv after 60 mins; type: ADME, organism-based, Bone element; conditions: in vivo, 1 h; how it was run: as §1

Q: For `Nc1ccc(-c2cc(=O)c3cc(F)ccc3o2)cc1`, which Ki [1] is on record?
A: 0.261 µM

Q: With `Nc1ccc(-c2cc(=O)c3cc(OCCF)ccc3o2)cc1` as the compound, how does the Ki [1] read?
A: 0.234 µM

Q: With `CNc1ccc(-c2cc(=O)c3cc(OCCF)ccc3o2)cc1` as the compound, how does the Ki [1] read?
A: 0.099 µM

Q: What does the source list for `CN(C)c1ccc(-c2cc(=O)c3cc(OCCF)ccc3o2)cc1`?
A: Ki [1]: 0.0053 µM; Activity (Mus musculus): Active

Q: For `CN(C)c1ccc(-c2cc(=O)c3cc(OCCOCCOCC[18F])ccc3o2)cc1`, which Drug uptake (Brain [2]) is on record?
A: 2.89 % ID/g

Q: And the Drug uptake (Brain [3])?
A: 2.23 % ID/g

Q: What about the Drug uptake (Blood [4]) of the same compound?
A: 1.88 % ID/g

Q: What about the Drug uptake (Blood [5]) of the same compound?
A: 1.4 % ID/g

Q: And the Drug uptake (Blood [6])?
A: 2.35 % ID/g

Q: What about the Drug uptake (Blood [7]) of the same compound?
A: 1.5 % ID/g

Q: And the Drug uptake (Brain [8])?
A: 1.31 % ID/g

Q: And the Drug uptake (Brain [9])?
A: 1.37 % ID/g

Q: What about the Drug uptake (Bone [10]) of the same compound?
A: 1.53 % ID/g

Q: And the Drug uptake (Bone [11])?
A: 2.38 % ID/g

Q: And the Drug uptake (Bone [12])?
A: 4.06 % ID/g

Q: What about the Drug uptake (Bone [13]) of the same compound?
A: 5.21 % ID/g

Q: What does the source list for `CN(C)c1ccc(-c2cc(=O)c3cc(OCC[18F])ccc3o2)cc1`?
A: Drug uptake (Brain [2]): 4.17 % ID/g; Drug uptake (Brain [3]): 3.62 % ID/g; Drug uptake (Blood [4]): 3.25 % ID/g; Drug uptake (Blood [5]): 2.53 % ID/g; Drug uptake (Blood [6]): 2.8 % ID/g; Drug uptake (Blood [7]): 2.71 % ID/g; Drug uptake (Brain [8]): 1.89 % ID/g; Drug uptake (Brain [9]): 2.19 % ID/g; Drug uptake (Bone [10]): 2.02 % ID/g; Drug uptake (Bone [11]): 2.83 % ID/g; Drug uptake (Bone [12]): 4.51 % ID/g; Drug uptake (Bone [13]): 6.21 % ID/g

Q: With `CNc1ccc(-c2cc(=O)c3cc(OCCOCCOCCF)ccc3o2)cc1` as the compound, how does the Ki [1] read?
A: 0.0451 µM

Q: For `CN(C)c1ccc(-c2cc(=O)c3cc(OCCOCC[18F])ccc3o2)cc1`, which Drug uptake (Brain [2]) is on record?
A: 3.54 % ID/g

Q: And the Drug uptake (Brain [3])?
A: 2.75 % ID/g

Q: And the Drug uptake (Blood [4])?
A: 2.94 % ID/g

Q: What about the Drug uptake (Blood [5]) of the same compound?
A: 2.5 % ID/g

Q: And the Drug uptake (Blood [6])?
A: 2.09 % ID/g

Q: And the Drug uptake (Blood [7])?
A: 2.3 % ID/g

Q: What about the Drug uptake (Brain [8]) of the same compound?
A: 2 % ID/g

Q: What about the Drug uptake (Brain [9]) of the same compound?
A: 2.13 % ID/g

Q: And the Drug uptake (Bone [10])?
A: 1.13 % ID/g

Q: And the Drug uptake (Bone [11])?
A: 1.65 % ID/g

Q: What about the Drug uptake (Bone [12]) of the same compound?
A: 2.42 % ID/g

Q: And the Drug uptake (Bone [13])?
A: 3.74 % ID/g

Q: For `Nc1ccc(-c2cc(=O)c3cc(OCCOCCF)ccc3o2)cc1`, which Ki [1] is on record?
A: 0.321 µM

Q: With `CNc1ccc(-c2cc(=O)c3cc(OCCOCCF)ccc3o2)cc1` as the compound, how does the Ki [1] read?
A: 0.0545 µM

Q: For `CN(C)c1ccc(-c2cc(=O)c3cc(F)ccc3o2)cc1`, which Ki [1] is on record?
A: 0.0739 µM

Q: Which results are given for `CN(C)c1ccc(-c2cc(=O)c3cc(OCCOCCOCCF)ccc3o2)cc1`?
A: Ki [1]: 0.0193 µM; Activity (Mus musculus): Active

Q: Which Ki [1] does the source give for `CNc1ccc(-c2cc(=O)c3cc(F)ccc3o2)cc1` here?
A: 0.11 µM

Q: For `Nc1ccc(-c2cc(=O)c3cc(OCCOCCOCCF)ccc3o2)cc1`, which Ki [1] is on record?
A: 0.234 µM

Q: Which Ki [1] does the source give for `CN(C)c1ccc(-c2cc(=O)c3cc(OCCOCCF)ccc3o2)cc1` here?
A: 0.0144 µM

Q: What about the Activity (Mus musculus) of the same compound?
A: Active
